Data: ChEMBL document CHEMBL4513216, “Probing the Open Global Health Chemical Diversity Library for Multistage-Active Starting Points for Next-Generation Antimalarials” (ACS Infect Dis, 2020)

Test: Toxicity liver stage against HepG2, at 10uM
Format: cell-based
Set-up: test concentration 10 uM, cell line HepG2-A16-CD81EGFP
Details: human, HepG2-A16-CD81EGFP cells; read-out: INHIBITION
In short: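 Uninfected HepG2-A16-CD81EGFP cells, 3 × 10^3 per well, 1536-well, plated on prespotted compound at 10 μM final, parasite-free screening media added to match infected plates; puromycin 10 μM positive, DMSO 0.5% negative; run in parallel with 48 h PbLuc assay at 37 °C, 5% CO2; viability by CellTiter-Glo luminescence, normalized to controls.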

Compound	cytotoxicity at 10 µM [%]
O=C(O)c1cn(CC2CCCN(c3nccc4occc34)C2)nn1 (stereo unspecified)	-5.17
CS(=O)(=O)NCc1cc2n(n1)CCCN(Cc1cc3ccccc3o1)C2	0.403
Cn1cccc1C(=O)N1CCCC(Cn2cc(CO)nn2)C1 (stereo unspecified)	1.85
CC(C)CN1CCn2nc(CNc3ncnc4[nH]ccc34)cc2C1	-0.531
CCCc1nc(CN(CC)C(=O)c2ccc3ncsc3c2)no1	9.65
COc1ccc(C(C)n2ccnc2-c2cc3n(n2)CCCNC3)cc1F (stereo unspecified)	-3.06
CN(C)c1nc2c(c(N3CCc4c(c(CO)nn4C)C3)n1)CCNC2	-5.72
COc1cc(NCc2ccccc2-n2cncn2)nc(N)n1	-11
COCCC1(CO)CCCN(C(=O)c2cc(Cl)ccc2F)C1 (stereo unspecified)	4.36
CCN1CCC(CC(=O)N[C@H](C(=O)O)c2cccc(F)c2F)CC1	-2.62
Cc1cnccc1CN(C)C(=O)c1cccc(CCC(C)(C)O)c1	-3.55
Cc1nc(NCCSc2nnc(C)s2)c2cccnc2n1	-0.125
Cc1ccc(F)cc1CC(=O)N(CCN1CCOCC1)Cc1ccco1	-3.91
C[C@@H]1CN(C2CCN(c3ccccc3)CC2)CC[C@@]1(O)C1CCOCC1	-10.6
COCCCC1(CO)CCCN(CCS(C)(=O)=O)C1 (stereo unspecified)	-16
COCCc1noc(CN2CCCCC2Cn2cccn2)n1 (stereo unspecified)	-1.3
CN(C)C(=O)c1cccc(CN2CCOC(Cn3cccn3)C2)c1 (stereo unspecified)	-0.29
CCc1ccc(C(=O)N2CCCCC2Cn2cccn2)o1 (stereo unspecified)	-6.8
COc1cc(C(=O)N2CCCC2c2noc(C(C)C)n2)on1 (stereo unspecified)	-12.4

Compound	cytotoxicity at 10 µM [%]
CN1CCOC(CN(C(=O)COc2ccccc2)c2nccs2)C1 (stereo unspecified)	-8.18
Cc1nn(C)c(C)c1C1CCCN1Cc1nc(-c2cccs2)no1 (stereo unspecified)	-9.43
Cc1nc(C)n(CC2CCCN(Cc3cc(C#N)ccc3F)C2)n1 (stereo unspecified)	-18.3
CNc1cc(N2CCCC2CNCc2cscn2)ncn1 (stereo unspecified)	-0.426
N#Cc1ccccc1N1CCCN(C(=O)CCc2ccco2)CC1	-8.48
CN(C)c1cc(CNC(=O)c2cc(F)ccc2F)ccn1	-8.35
c1ccc(Cc2noc(CN3CCCC(Cn4cncn4)C3)n2)cc1 (stereo unspecified)	-2.38
Cc1ncc(C(=O)N2CCCC(n3cccn3)C2)s1 (stereo unspecified)	-5.8
CN(Cc1nnc2n1CCC2)C(=O)c1ccc2c(c1)OCCO2	-17.8
Cc1ccc(-c2ncc(C(=O)NS(C)(=O)=O)s2)c(C)c1	-8.91
CN(C)c1cc(CNC(=O)Nc2nncs2)ccn1	-20.5
Cc1nc(C)n(CC2CCCN(CCC(=O)N3CCOCC3)C2)n1 (stereo unspecified)	-6.7
CC(C)C(=O)NCc1ccc(-n2cncn2)nc1	0.239
COC(=O)c1cc(C(=O)N2CCOCC2(C)C)n(-c2ccccc2)n1	-10.2
O=C(Cn1cnnn1)N1CCCCC1Cn1cccn1 (stereo unspecified)	-9.24
CCCc1noc(CCC(=O)N2CCCC2c2ccsc2)n1 (stereo unspecified)	-11
CC(NC(=O)N1CCN(c2ccccc2)CC1)c1nncn1C (stereo unspecified)	2.36
Cc1nn(C)c(Cl)c1C1CCCN1C(=O)c1nccnc1N (stereo unspecified)	-6.9
O=C(NCc1ccc(-n2cncn2)nc1)c1ccc2c(c1)CCO2	-10.2

Compound	cytotoxicity at 10 µM [%]
O=C(Nc1cccc(F)c1)C1=NOC2(CCNCC2)C1	5.19
CCOCC1CN(Cc2ccccn2)Cc2nn(CC3CC3)cc21 (stereo unspecified)	-0.966
COCC(=O)NC1CC2(CCN(CC3CC3)CC2)Oc2ccccc21 (stereo unspecified)	-2.6
O=C(C1CCCCC1)N1CCCC2(CCN(c3cnccn3)CC2)C1	6.59
CC(C)c1nc(-c2cc(C(=O)NCCN(C)C)c3ccccn23)cs1	4.77
Cc1nc(CN2CCC3(CCCN(C(=O)c4cnccn4)C3)C2)cs1 (stereo unspecified)	-147
Cc1noc([C@@H]2CC[C@@H]3[C@@H](CCN3S(=O)(=O)c3cccnc3)O2)n1	-13.1
CCOC1COC2(CCN(Cc3ccco3)CC2)C1 (stereo unspecified)	-2.98
CCN1CC2(CC1=O)CN(Cc1cnn(C)c1)CCN(C(C)=O)C2 (stereo unspecified)	-12.5
CC(C)C1COC2(CCN(Cc3ccco3)CC2)C1 (stereo unspecified)	-3.57
Cc1nnc([C@]23COC[C@H]2CN(S(=O)(=O)c2cccnc2)C3)o1	-97.8
O=C(c1cccnc1)N1CCC2(CC1)COC(COc1ccccn1)C2 (stereo unspecified)	-0.735
COCC(=O)N1CCCn2c(CN3CCOCC3)nnc2C1	-131
Cc1ccccc1C(=O)N1C[C@@H]2OCCN(c3ncccn3)[C@@H]2C1	29.5
CS(=O)(=O)NC[C@@H]1OC[C@H]2CN(C(=O)c3ccccn3)CC[C@H]21	-7.47
O=C(CC1CC1)N[C@@H]1CN(Cc2ccco2)C[C@@H]2CCCO[C@@H]21	-1.63
c1csc(CN2C[C@@H](n3cccn3)[C@H]3OCCC[C@H]32)c1	1.63
CN1CC[C@]2(CN(Cc3nccs3)C[C@H]2c2ccccc2)C1=O	10.8
